Measurements from ChEMBL document CHEMBL1765057, “Pyrazolo[4,3-d]pyrimidine bioisostere of roscovitine: evaluation of a novel selective inhibitor of cyclin-dependent kinases with antiproliferative activity” (J Med Chem, 2011).
The source made the active and inactive calls. The calls are words filed in the database; no cut-off is given here.

Tests used:
[1] = target: Glycogen synthase kinase-3 alpha (Homo sapiens) (UniProt P49840); experiment: Inhibition of human recombinant GSK3A at 10 uM
[2] = target: Casein kinase I isoform alpha (Homo sapiens) (UniProt P48729); experiment: Inhibition of human recombinant CK1 at 10 uM
Casein kinase I isoform alpha (Homo sapiens), sequence (P48729 2-337 limits assumed): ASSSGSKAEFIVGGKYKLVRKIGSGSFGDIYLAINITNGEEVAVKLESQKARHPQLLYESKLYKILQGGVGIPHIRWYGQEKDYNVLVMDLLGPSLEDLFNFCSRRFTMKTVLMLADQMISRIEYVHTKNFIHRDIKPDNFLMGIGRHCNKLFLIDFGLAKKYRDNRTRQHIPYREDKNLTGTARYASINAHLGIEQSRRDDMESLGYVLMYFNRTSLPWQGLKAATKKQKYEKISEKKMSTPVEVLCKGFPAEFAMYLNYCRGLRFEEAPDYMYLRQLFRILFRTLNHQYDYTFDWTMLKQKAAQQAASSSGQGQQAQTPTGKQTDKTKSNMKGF

[3] = target: Ribosomal protein S6 kinase alpha-5 (Homo sapiens) (UniProt O75582); experiment: Inhibition of human recombinant MSK1 at 10 uM
Ribosomal protein S6 kinase alpha-5 (Homo sapiens), sequence (O75582 whole entry, looked up): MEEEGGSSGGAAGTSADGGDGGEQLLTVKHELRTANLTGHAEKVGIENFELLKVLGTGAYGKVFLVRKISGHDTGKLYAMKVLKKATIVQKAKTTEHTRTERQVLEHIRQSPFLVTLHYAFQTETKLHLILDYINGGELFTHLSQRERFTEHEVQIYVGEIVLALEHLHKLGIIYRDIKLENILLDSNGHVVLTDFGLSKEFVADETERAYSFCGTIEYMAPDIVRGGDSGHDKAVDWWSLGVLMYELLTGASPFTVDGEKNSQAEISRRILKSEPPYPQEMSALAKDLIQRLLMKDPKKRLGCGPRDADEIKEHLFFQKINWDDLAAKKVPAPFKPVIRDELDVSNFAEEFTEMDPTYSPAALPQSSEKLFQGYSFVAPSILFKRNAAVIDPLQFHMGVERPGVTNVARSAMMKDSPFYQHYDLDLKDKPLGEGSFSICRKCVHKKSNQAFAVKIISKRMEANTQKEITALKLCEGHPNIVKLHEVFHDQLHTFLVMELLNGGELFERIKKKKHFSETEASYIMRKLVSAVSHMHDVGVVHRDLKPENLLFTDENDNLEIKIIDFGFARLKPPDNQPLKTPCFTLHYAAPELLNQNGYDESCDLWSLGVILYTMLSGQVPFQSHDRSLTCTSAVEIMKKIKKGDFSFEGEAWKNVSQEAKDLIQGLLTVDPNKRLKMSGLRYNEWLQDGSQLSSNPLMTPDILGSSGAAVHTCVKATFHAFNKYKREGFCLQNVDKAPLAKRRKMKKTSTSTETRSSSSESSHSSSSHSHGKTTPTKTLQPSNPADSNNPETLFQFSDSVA

MCF7 [4] = experiment: Cell cycle arrest in human MCF7 cells assessed as reduction of actively replicating DNA level at 80 uM after 24 hrs using propidium iodide and BrdU staining by flow cytometry; format: functional, cell-based
Method in brief: (§1)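 Subconfluent MCF-7 cells were treated for 24 h at a range of concentrations. They were pulse-labelled with 10 μM BrdU for 30 min at 37 °C, then trypsinized and fixed in ice-cold 70% ethanol. DNA was denatured in 2 M HCl and neutralized with borate. Cells were stained with fluorescein anti-BrdU and with propidium iodide plus RNase A, then analysed by flow cytometry at 488 nm.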

RPMI-8226 [5] = experiment: Cell cycle arrest in human RPMI8226 cells assessed as accumulation at sub-G1 phase after 24 hrs using propidium iodide and BrdU staining by flow cytometry; format: functional, cell-based
Method in brief: (§2)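 Asynchronously growing RPMI-8226 multiple myeloma cells were exposed for 24 h. Cells were double-stained with propidium iodide and BrdU and analysed by flow cytometry for G1, S, G2/M and BrdU-positive fractions. The subG1 population was taken as indicative of apoptosis.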

RPMI-8226 [6] = experiment: Cell cycle arrest in human RPMI8226 cells assessed as decrease in S phase cell population after 24 hrs using propidium iodide and BrdU staining by flow cytometry; format: functional, cell-based; method in brief: as §2
[7] = target: T1, Retinoblastoma-associated protein (Homo sapiens) (UniProt P06400); experiment: Inhibition of retinoblastoma protein in human HT-29 cells assessed as reduction of cyclin A level at 2.5 to 40 uM after 24 hrs by immunoblotting; format: cell-based
T1 sequence (whole entry): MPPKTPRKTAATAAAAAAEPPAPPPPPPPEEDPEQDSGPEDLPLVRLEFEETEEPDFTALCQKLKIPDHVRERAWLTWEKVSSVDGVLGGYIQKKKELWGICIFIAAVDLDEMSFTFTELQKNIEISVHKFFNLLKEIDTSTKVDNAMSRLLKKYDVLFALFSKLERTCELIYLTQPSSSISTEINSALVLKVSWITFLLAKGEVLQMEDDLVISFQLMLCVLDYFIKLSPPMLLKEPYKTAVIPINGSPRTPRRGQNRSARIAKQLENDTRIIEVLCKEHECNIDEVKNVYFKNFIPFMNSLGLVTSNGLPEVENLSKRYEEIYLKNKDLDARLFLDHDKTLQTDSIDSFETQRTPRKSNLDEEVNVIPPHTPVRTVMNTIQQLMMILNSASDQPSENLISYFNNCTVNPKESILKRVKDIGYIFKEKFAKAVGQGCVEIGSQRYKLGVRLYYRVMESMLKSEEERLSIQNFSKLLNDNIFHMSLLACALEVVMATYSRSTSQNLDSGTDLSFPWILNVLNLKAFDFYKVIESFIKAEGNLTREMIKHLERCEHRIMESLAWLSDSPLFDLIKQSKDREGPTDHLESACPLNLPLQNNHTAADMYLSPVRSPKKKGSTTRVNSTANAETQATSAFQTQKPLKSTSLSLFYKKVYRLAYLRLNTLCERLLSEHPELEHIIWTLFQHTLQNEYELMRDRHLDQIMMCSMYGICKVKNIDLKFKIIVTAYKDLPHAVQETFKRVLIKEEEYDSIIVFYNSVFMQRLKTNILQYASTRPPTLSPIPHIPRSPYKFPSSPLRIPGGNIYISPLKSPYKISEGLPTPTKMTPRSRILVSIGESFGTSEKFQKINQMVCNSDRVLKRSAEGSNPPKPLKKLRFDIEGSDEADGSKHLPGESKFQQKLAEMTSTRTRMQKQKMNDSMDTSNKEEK

[8] = target: CDK9/cyclin T1 (Homo sapiens) (UniProt O60563+P50750); experiment: Inhibition of human recombinant CDK9/cyclin T1 at 10 uM; format: protein-complex assay
[9] = target: Cyclin-dependent kinase 7/ cyclin H (Homo sapiens) (UniProt P51946+P50613); experiment: Inhibition of human recombinant CDK7/cyclin H/MAT1 at 10 uM; format: protein-complex assay
MCF7 [10] = experiment: Cell cycle arrest in human MCF7 cells assessed as accumulation at G2/M phase after 24 hrs using propidium iodide and BrdU staining by flow cytometry; format: functional, cell-based; method in brief: as §1
[11] = target: Glycogen synthase kinase-3 beta (Homo sapiens) (UniProt P49841); experiment: Inhibition of human recombinant GSK3B at 10 uM
Glycogen synthase kinase-3 beta (Homo sapiens), sequence (P49841 whole entry, looked up): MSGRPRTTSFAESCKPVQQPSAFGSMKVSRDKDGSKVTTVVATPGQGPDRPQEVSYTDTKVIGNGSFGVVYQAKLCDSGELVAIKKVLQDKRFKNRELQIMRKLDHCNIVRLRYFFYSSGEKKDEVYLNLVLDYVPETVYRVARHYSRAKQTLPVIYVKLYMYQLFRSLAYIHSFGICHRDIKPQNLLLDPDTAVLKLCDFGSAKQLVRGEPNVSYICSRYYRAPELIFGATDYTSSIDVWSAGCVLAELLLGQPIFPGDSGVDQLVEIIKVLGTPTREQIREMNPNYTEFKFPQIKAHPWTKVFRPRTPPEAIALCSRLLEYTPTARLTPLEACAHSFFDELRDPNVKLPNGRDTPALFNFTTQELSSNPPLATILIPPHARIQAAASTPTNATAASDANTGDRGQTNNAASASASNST

MCF7 [12] = experiment: Cell cycle arrest in human MCF7 cells assessed as decrease in S phase cell population after 24 hrs using propidium iodide and BrdU staining by flow cytometry; format: functional, cell-based; method in brief: as §1
[13] = target: MAP kinase-activated protein kinase 5 (Homo sapiens) (UniProt Q8IW41); experiment: Inhibition of human recombinant PRAK at 10 uM
MAP kinase-activated protein kinase 5 (Homo sapiens), sequence (Q8IW41 whole entry): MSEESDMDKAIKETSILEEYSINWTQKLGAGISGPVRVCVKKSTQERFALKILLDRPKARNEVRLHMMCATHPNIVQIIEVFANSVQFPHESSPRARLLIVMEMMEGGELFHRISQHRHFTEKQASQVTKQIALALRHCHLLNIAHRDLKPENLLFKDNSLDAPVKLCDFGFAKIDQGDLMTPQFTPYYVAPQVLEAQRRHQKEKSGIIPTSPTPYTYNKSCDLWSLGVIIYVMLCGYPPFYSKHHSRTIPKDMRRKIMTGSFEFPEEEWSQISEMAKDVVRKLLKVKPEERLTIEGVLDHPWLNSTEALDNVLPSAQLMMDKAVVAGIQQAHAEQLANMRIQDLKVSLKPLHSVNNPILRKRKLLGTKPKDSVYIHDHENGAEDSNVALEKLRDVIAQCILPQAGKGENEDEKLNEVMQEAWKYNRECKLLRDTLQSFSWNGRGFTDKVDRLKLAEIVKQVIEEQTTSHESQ

RPMI-8226 [14] = experiment: Cell cycle arrest in human RPMI8226 cells assessed as reduction of actively replicating DNA level at 80 uM after 24 hrs using propidium iodide and BrdU staining by flow cytometry; format: functional, cell-based; method in brief: as §2
[15] = target: T1, Retinoblastoma-associated protein (Homo sapiens); experiment: Inhibition of retinoblastoma protein in human HT-29 cells assessed as reduction of CDK4 level at 2.5 to 40 uM after 24 hrs by immunoblotting; format: cell-based
RPMI-8226 [16] = experiment: Cell cycle arrest in human RPMI8226 cells assessed as accumulation at G2/M phase after 24 hrs using propidium iodide and BrdU staining by flow cytometry; format: functional, cell-based; method in brief: as §2
MCF7 [17] = experiment: Cell cycle arrest in human MCF7 cells assessed as accumulation at sub-G1 phase after 24 hrs using propidium iodide and BrdU staining by flow cytometry; format: functional, cell-based; method in brief: as §1
U2OS [18] = conditions: Homo sapiens, 10 uM
[19] = target: Cellular tumor antigen p53 (Homo sapiens) (UniProt P04637); experiment: Induction of p53-dependent transcriptional activity in human MCF7 cells assessed as increase of p21 WAF1 level at 20 uM after 24 hrs by immunofluorescence assay; format: cell-based
Cellular tumor antigen p53 (Homo sapiens), sequence (P04637 whole entry, looked up): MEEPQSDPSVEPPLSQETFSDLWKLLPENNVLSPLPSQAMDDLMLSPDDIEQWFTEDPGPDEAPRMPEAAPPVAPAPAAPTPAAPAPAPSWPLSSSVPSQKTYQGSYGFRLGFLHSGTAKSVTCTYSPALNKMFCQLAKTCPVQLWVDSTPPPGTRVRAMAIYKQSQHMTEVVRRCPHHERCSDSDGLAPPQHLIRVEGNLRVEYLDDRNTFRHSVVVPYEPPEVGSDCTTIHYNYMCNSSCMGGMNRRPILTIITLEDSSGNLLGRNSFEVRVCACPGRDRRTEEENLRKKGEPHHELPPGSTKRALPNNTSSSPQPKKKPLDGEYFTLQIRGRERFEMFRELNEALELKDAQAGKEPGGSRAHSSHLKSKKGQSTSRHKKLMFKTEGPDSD

[20] = target: Casein kinase II (Homo sapiens) (UniProt P67870+P68400+P19784); experiment: Inhibition of human recombinant CK2 at 10 uM; format: protein-complex assay
[21] = target: Dual specificity mitogen-activated protein kinase kinase 1 (Homo sapiens) (UniProt Q02750); experiment: Inhibition of human recombinant MEK1 at 10 uM
Dual specificity mitogen-activated protein kinase kinase 1 (Homo sapiens), sequence (Q02750 whole entry): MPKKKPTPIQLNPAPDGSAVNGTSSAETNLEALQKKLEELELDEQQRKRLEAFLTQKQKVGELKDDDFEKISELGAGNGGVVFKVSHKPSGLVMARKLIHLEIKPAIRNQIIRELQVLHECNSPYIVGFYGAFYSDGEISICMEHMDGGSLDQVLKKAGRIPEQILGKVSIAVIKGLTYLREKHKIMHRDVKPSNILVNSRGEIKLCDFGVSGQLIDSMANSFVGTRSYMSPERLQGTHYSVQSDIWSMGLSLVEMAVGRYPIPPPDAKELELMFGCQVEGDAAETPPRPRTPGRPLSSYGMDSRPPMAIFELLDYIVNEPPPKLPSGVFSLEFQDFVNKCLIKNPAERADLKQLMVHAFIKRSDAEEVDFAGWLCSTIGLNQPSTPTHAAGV

U2OS [22] = experiment: Reduction of homologous recombination in human DR-U2OS-GFP cells expressing I-SceI nuclease at 0.1 uM after 56 hrs […] relative to control; format: functional
[23] = target: Cyclin-dependent kinase 5/CDK5 activator 1 (Homo sapiens, UniProt Q00535); experiment: Inhibition of human recombinant CDK5/p35; format: protein-complex assay
[24] = target: Cyclin-dependent kinase 2/cyclin E1 (Homo sapiens, UniProt P24941); experiment: Inhibition of human recombinant CDK2/cyclin E; format: protein-complex assay
CDK9/cyclin T1 = CDK9/cyclin T1 (Homo sapiens, UniProt P50750); experiment: Inhibition of human recombinant CDK9/cyclin T1; format: protein-complex assay
CDK9/cyclin T1, sequence (O60563 whole entry): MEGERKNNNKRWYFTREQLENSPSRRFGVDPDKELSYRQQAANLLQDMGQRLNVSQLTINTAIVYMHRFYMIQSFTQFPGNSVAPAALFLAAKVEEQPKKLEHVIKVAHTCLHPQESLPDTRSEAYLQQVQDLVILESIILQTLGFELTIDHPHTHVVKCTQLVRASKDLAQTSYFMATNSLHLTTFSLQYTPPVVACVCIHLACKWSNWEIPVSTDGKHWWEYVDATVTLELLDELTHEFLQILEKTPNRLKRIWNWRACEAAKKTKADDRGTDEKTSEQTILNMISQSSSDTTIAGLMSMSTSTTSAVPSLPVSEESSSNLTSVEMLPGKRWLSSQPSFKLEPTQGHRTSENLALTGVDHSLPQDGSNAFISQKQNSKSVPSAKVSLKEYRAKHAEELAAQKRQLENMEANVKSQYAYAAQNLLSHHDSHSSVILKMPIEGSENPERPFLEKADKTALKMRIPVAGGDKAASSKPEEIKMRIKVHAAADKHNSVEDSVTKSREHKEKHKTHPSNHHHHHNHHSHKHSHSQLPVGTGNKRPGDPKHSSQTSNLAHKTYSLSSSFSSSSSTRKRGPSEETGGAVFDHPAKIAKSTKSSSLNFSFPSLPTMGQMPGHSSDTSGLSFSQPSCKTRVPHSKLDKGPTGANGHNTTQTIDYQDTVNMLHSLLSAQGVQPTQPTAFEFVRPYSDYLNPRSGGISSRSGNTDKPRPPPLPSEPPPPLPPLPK
CDK9/cyclin T1, sequence (P50750 whole entry): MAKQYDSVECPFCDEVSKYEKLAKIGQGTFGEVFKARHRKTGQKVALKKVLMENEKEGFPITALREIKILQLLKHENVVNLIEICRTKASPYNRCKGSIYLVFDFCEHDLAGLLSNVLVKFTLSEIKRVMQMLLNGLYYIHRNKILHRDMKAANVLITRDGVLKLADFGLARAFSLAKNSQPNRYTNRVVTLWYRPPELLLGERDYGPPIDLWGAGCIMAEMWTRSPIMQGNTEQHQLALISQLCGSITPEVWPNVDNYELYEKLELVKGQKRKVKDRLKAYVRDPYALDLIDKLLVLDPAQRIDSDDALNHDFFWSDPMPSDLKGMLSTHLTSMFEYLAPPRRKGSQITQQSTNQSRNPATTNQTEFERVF

[25] = target: Cyclin-dependent kinase 7/ cyclin H (Homo sapiens, UniProt P50613); experiment: Inhibition of human recombinant CDK7/cyclin H/MAT1; format: protein-complex assay
Cyclin-dependent kinase 7/ cyclin H, sequence (P51946 whole entry): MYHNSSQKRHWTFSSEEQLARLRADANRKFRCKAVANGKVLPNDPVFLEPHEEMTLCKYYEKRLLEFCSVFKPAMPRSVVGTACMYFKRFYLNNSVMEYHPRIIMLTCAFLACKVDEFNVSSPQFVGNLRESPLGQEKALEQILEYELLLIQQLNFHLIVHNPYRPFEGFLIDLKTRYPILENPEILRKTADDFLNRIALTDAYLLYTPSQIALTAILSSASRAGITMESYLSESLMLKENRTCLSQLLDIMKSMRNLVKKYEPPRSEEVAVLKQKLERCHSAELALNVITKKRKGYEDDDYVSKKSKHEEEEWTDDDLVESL
Cyclin-dependent kinase 7/ cyclin H, sequence (P50613 whole entry): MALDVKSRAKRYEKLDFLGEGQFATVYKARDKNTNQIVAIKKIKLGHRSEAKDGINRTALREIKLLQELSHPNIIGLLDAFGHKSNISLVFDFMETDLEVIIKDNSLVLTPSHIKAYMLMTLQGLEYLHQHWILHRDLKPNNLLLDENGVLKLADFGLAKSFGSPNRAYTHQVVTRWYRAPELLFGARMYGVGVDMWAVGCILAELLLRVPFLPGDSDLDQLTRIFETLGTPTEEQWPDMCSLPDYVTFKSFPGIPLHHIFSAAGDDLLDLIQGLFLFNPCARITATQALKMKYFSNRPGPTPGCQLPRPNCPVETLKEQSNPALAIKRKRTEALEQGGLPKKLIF

SMILES: CC[C@H](CO)Nc1nc(NCc2ccccc2)c2ncn(C(C)C)c2n1
- inhibition [1]: 13%
- inhibition [2]: 1%
- inhibition [3]: 29%
- Activity (MCF7 [4]): Active
- Activity (RPMI-8226 [5]): Active
- Activity (RPMI-8226 [6]): Active
- inhibition [7]: Active
- inhibition [8]: 87%
- inhibition [9]: 87%
- Activity (MCF7 [10]): Active
- inhibition [11]: 25%
- Activity (MCF7 [12]): Active
- inhibition [13]: 28%
- Activity (RPMI-8226 [14]): Active
- inhibition [15]: inactive
- Activity (RPMI-8226 [16]): Active
- Activity (MCF7 [17]): Active
- inhibition (U2OS [18]): inactive
- Activity [19]: Active
- inhibition [20]: 10%
- inhibition [21]: 38%

SMILES: CN1CC[C@H](c2c(O)cc(O)c3c(=O)cc(-c4ccccc4Cl)oc23)[C@H](O)C1 [ALVOCIDIB]
- inhibition at 0.1 µM (U2OS [22]): 62%

SMILES: CC[C@H](CO)Nc1nc(NCc2ccccc2)c2n[nH]c(C(C)C)c2n1
- IC50 [23]: 200 nM
- IC50 [24]: 40 nM
- IC50 (CDK9/cyclin T1): 1000 nM
- IC50 [25]: 160 nM
